Screens deposited in PubChem BioAssay by Broad Institute.
FN deposition inh – fibronectin deposition inhibition; inhibition, % at 12.6 µM; AID 743247; 350,000 compounds, 0.086% hits; AH1F fibroblasts, Alexa488-fibronectin deposition fluorescence, overnight;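 active means mean inhibition across replicates of 30% or more, regardless of how many single replicates reach that level; inconclusive means mean under 30% yet at least half of replicates reach 30%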
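Material: AH1F fibroblast monolayer depositing Alexa488-labelled fibronectin into matrix / Amount: 10000 AH1F cells per well / Signal: fluorescence 485/525 nm / Medium: DMEM, 2% serum / Compound: single dose, pinned / Incubation: 1 h cell adhesion before compound, then overnight fibronectin incubation / Reagent: Alexa488-FN, 24 nM final / Read-out: inhibition of fibronectin deposition signal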
EWS-Fli block – EWS/Fli transcriptional activity inhibition. A673 NR0B1-luciferase reporter, viability-normalised. inhibition, % at 12.6 µM. 350,000 compounds, 0.67% hits. AID 651661;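 active means mean inhibition of at least 50% after viability correction, with every replicate also passing that limit; inconclusive means mean reaches 50% but only one of two replicates passes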;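 further: firefly luciferase signal divided by Alamar Blue viability fluorescence both relative to DMSO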
PGC1a acetyl inh – lowers PGC1a acetylation signal in U2OS cells; AID 651687; AlphaScreen anti-acetyl-lysine; with virally co-expressed GCN5 acetyltransferase; 350,000 compounds, 0.17% hits; inhibition, % at 15.6 µM;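 active means every replicate shows inhibition of at least 40%; inconclusive means mean inhibition at least 40% but some replicate below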
FGF22 binding – FGF22 (human) thermal shift binding; recombinant FGF22 thermal shift, SYPRO orange fluorescence; percent of sucrose octasulfate shift, DMSO zero; 340,000 compounds, 1.5% hits; AID 651658; activity (Tm shift, normalised), % at 9.99 µM;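 active means mean Tm shift, scaled 0 neutral to 100 positive control, at about 1.3% or above, every replicate too, limit read from the data; inconclusive means no clear call, values can overlap the other calls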
Target sequence (Q9HCT0 whole entry, looked up): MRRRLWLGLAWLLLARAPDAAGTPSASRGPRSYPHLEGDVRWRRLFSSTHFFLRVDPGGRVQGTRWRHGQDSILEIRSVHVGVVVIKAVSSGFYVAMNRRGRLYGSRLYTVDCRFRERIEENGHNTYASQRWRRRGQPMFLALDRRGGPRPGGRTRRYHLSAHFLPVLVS
PAX8 reporter – inhibitors of PAX8 transcriptional activity in RMG-I cells; RMG-I TPO-luciferase reporter, SteadyGlo, 24 h; inhibition, % at 12.6 µM; 360,000 compounds, 1.2% hits; AID 652154;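 active means mean replicate inhibition at least 60% with every replicate also reaching 60%; inconclusive means only one of the two criteria is met; inactive means mean below 60% and not all replicates reaching 60%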;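 further: luciferase light reporting Pax8 driven TPO promoter activity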
HIV Env fusion – blocks HIV Env-driven cell-cell fusion; HeLa-JRFL Env/CEM21 cell fusion, luciferase; AID 651610; inhibition, % at 12.3 µM; 360,000 compounds, 1.1% hits;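 active means mean replicate inhibition score of at least 50 and every replicate individually at or above 50; inconclusive means only one of the two criteria met; inactive means mean below 50 and not all replicates reaching 50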
A number is an active result. This is a sample that favours compounds with a hit; in the whole collection about 3.1% have one here.

`Cc1ccc(SCCC(=O)Nc2c(C)n(C)n(-c3ccccc3)c2=O)cc1` gave FN deposition inh inactive, PGC1a acetyl inh inactive, PAX8 reporter inactive and HIV Env fusion inactive.
Cc1ccc(-c2csc(Nc3ccccn3)n2)cc1 was read as FN deposition inh inactive, EWS-Fli block inactive, PGC1a acetyl inh inactive, FGF22 binding inactive, PAX8 reporter inactive and HIV Env fusion inactive.
Screening CCOC(=O)c1cc(-c2ccc3c(c2)OCCO3)n[nH]1 returned FN deposition inh inactive, EWS-Fli block inactive, FGF22 binding inactive, PAX8 reporter inactive and HIV Env fusion inactive.
For C[C@H](CO)N1C[C@H](C)[C@@H](CN(C)Cc2ccncc2)Oc2ccc(NS(=O)(=O)c3ccccc3)cc2CC1=O the results were FN deposition inh inactive, EWS-Fli block inactive, PGC1a acetyl inh inactive, FGF22 binding inactive and PAX8 reporter inactive.
Screening COCCN1CCN(Cc2cn(C)nc2-c2ccc(Oc3ccccc3)cc2)CC1 returned FN deposition inh inactive, EWS-Fli block inactive, PGC1a acetyl inh inactive, FGF22 binding inactive, PAX8 reporter inactive and HIV Env fusion inactive.
C=CCOc1ccc(C[C@H](N)C(=O)NC[C@H]2O[C@@H](n3cnc4c(N)ncnc43)[C@H](O)[C@@H]2O)cc1 was read as PGC1a acetyl inh inactive.
`C[C@@H]1CN([C@H](C)CO)C(=O)c2cc(NC(=O)CCN3CCOCC3)ccc2O[C@H]1CN(C)C(=O)Nc1ccc(C(F)(F)F)cc1` gave EWS-Fli block inactive, PGC1a acetyl inh inactive and FGF22 binding inactive.
`COCC(=O)N(C)C[C@@H]1Oc2ncc(C#C[C@H](C)O)cc2C(=O)N([C@H](C)CO)C[C@H]1C` gave FN deposition inh inactive, EWS-Fli block inactive, PGC1a acetyl inh inactive, FGF22 binding inactive and HIV Env fusion inactive.
Screening COc1ccc(CCNc2nnc(Sc3nnnn3-c3ccccc3)s2)cc1OC returned FN deposition inh inactive, PGC1a acetyl inh inactive, PAX8 reporter 94.1 and HIV Env fusion inactive.
`COc1ccc(CN(C)C[C@@H]2Oc3c(NS(C)(=O)=O)cccc3C(=O)N([C@H](C)CO)C[C@@H]2C)cc1` gave PGC1a acetyl inh inactive, FGF22 binding inactive, PAX8 reporter inactive and HIV Env fusion inactive.
`C=CC[C@H](CC(=O)N(CCO)Cc1ccccc1)C(=O)N[C@@H](COC(=O)[C@H](CC=C)CC(=O)OC(C)(C)C)Cc1c[nH]c2ccccc12` gave FN deposition inh inactive, EWS-Fli block inactive, FGF22 binding inactive, PAX8 reporter 103 and HIV Env fusion inactive.
For CN(C)C(=O)c1cccc(-c2ccccc2[C@@H]2[C@@H](C#N)N(C(=O)C3CC3)[C@H]2CO)c1 the results were FN deposition inh inactive, EWS-Fli block inactive, PGC1a acetyl inh inactive, FGF22 binding inactive and PAX8 reporter 112.5.
CC(C)C#Cc1cnc2c(c1)C(=O)N([C@H](C)CO)C[C@H](C)[C@@H](CN(C)Cc1cccc(F)c1)O2 was read as FN deposition inh inactive, EWS-Fli block inactive, PGC1a acetyl inh inactive, FGF22 binding inactive, PAX8 reporter inactive and HIV Env fusion inactive.
C[C@@H]1CCCCO[C@@H](CN(C)Cc2ccc(Cl)c(Cl)c2)[C@@H](C)CN([C@@H](C)CO)C(=O)c2cc(NS(=O)(=O)c3ccc(F)cc3)ccc2O1 was read as FN deposition inh inactive, EWS-Fli block inactive, PGC1a acetyl inh inactive, FGF22 binding inactive, PAX8 reporter inactive and HIV Env fusion inactive.
COc1ccc(-n2nc(C(=O)NCC(=O)NCC3COc4ccccc4O3)c3ccccc3c2=O)c(OC)c1 (centres undefined) was read as FN deposition inh inactive, EWS-Fli block inactive, PGC1a acetyl inh inactive, FGF22 binding 44, PAX8 reporter inactive and HIV Env fusion inactive.
`CS(=O)(=O)N1CC(=O)N2[C@H](C1)[C@H](c1ccc(C#Cc3ccccc3)cc1)[C@@H]2CO` gave EWS-Fli block inactive, PGC1a acetyl inh inactive and PAX8 reporter inactive.
For C[C@@H]1CN([C@@H](C)CO)S(=O)(=O)c2ccc(C#Cc3ccccc3F)cc2O[C@@H]1CN(C)CC1CC1 the results were FN deposition inh inactive, EWS-Fli block inactive, PGC1a acetyl inh inactive, FGF22 binding inactive and HIV Env fusion inactive.
For COc1ccccc1N(C(=O)CCl)c1cn(C(C)=O)c2ccccc12 the results were FN deposition inh inactive, EWS-Fli block inactive, FGF22 binding inactive, PAX8 reporter 114 and HIV Env fusion inactive.
`Cc1ccc(C(C)C)c(OCC(=O)Nc2ccc3c(c2)nc(CCN2CCCCC2)n3C)c1` gave FN deposition inh inactive, EWS-Fli block inconclusive, FGF22 binding inactive, PAX8 reporter 83 and HIV Env fusion inactive.
For CCCn1c(SCC(=O)Nc2cc(C)on2)n[nH]c1=O the results were FN deposition inh inactive, EWS-Fli block inactive, PGC1a acetyl inh inactive, FGF22 binding inactive and PAX8 reporter inactive.
Screening C[C@H]1CCCCO[C@@H](CN(C)C)[C@@H](C)CN([C@@H](C)CO)C(=O)c2cc(NC(=O)Nc3ccc(C(F)(F)F)cc3)ccc2O1 returned EWS-Fli block inactive, PGC1a acetyl inh inactive, FGF22 binding inactive, PAX8 reporter 88 and HIV Env fusion inactive.
For Cc1ccc(S(=O)(=O)N2C[C@@H]3[C@H]4CC[C@H](C4)[C@@H]3[C@@H](C)[C@@H]2c2ccn(Cc3ccccc3)c2)cc1 the results were FN deposition inh inactive, EWS-Fli block inactive, FGF22 binding inactive, PAX8 reporter inactive and HIV Env fusion 63.
For O=C(O)COc1ccccc1/C=N/NC(=O)c1cc(-c2ccc(F)cc2)nc2ccccc12 the results were EWS-Fli block inactive, PGC1a acetyl inh inactive, FGF22 binding 1.5, PAX8 reporter inactive and HIV Env fusion inactive.
`COc1ccc(C2CC(c3cccs3)=NN2C(=O)c2ccccc2)cc1OC` (centres undefined) gave FN deposition inh inactive, EWS-Fli block inactive, FGF22 binding inactive, PAX8 reporter inactive and HIV Env fusion inactive.
For Cc1ccc(OCC(=O)Nc2ccc3c(c2)nc(CCN2CCN(c4ccccn4)CC2)n3C)cc1 the results were FN deposition inh inactive, EWS-Fli block inactive, FGF22 binding inactive, PAX8 reporter inactive and HIV Env fusion 61.
`C#CCn1c(S(=O)(=O)Cc2ccc(OC)cc2)nc(-c2ccccc2)c1-c1ccccc1` gave FN deposition inh inactive, PGC1a acetyl inh inactive and HIV Env fusion 82.
For Cn1cnc(S(=O)(=O)N[C@H]2C=C[C@@H](CC(=O)NCC3CC3)O[C@H]2CO)c1 the results were FN deposition inh inactive, EWS-Fli block inactive, PGC1a acetyl inh inactive, FGF22 binding inactive, PAX8 reporter inactive and HIV Env fusion inactive.
Screening COc1ccc(CNC(=O)c2ccc(S(=O)(=O)N3CCOCC3)cc2)cc1 returned FN deposition inh inactive, EWS-Fli block inactive, FGF22 binding 78 and HIV Env fusion inactive.
